Shown are actives, neighbours in structure and some others; about 4.5% of the full set was active somewhere.
OX1R antag-1 – antagonists of human orexin 1 receptor (OX1R); 330,000 compounds, 1.8% hits; OX1R-expressing cells, FRET antagonist read-out; Orexin/Hypocretin receptor type 1 (Homo sapiens), O43613; inhibition, % at 6.6 µM; AID 485270, 2010; in the data active means inhibition mostly above about 38%, no sharp cut-off; inactive means mostly below about 40%
Target sequence (O43613 whole entry, looked up): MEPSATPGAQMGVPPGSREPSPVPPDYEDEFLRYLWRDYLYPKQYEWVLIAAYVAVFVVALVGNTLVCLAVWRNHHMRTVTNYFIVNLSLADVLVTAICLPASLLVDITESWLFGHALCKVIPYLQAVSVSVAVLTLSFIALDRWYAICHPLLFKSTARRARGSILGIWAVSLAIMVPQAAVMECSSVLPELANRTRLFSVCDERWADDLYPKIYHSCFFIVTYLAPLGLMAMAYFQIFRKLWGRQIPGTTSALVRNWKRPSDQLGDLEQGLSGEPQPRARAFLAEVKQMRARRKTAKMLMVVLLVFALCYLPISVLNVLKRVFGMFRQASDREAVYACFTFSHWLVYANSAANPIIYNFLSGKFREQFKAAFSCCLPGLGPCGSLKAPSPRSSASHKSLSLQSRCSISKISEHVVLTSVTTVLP
TAAR1 agonist – human TAAR1 agonists, primary screen, Fluo-8 calcium fluorescence, CHO RD-HGA16 cells; Trace amine-associated receptor 1 (Homo sapiens), Q96RJ0; vehicle wells 0%, saturating PEA agonist 100%; activation, % at 3 µM; 360,000 compounds, 0.99% hits; AID 624467, 2012;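 active means activation above the mean activation of all test compounds in the run plus 3 SD, cut at about 38% in these data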
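Benchmarks: low control DMSO, high control PEA (EC100); System: CHO RD-HGA16 cells carrying human TAAR1 plus Gα16; Detection: Fluo-8 fluorescence, 5 s baseline then 140 s kinetic read; Schedule: 17-24 h plating, Fluo-8 75 min 37 °C, 30 min RT; Read-out basis: % activation from peak over basal fluorescence ratio, DMSO-to-PEA scaled.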
GPR7 antag – GPR7 receptor antagonists, primary screen, cell-based, fluorescence, single concentration; Neuropeptides B/W receptor type 1 (Homo sapiens), P48145; GPR7-expressing cells, fluorescence antagonist assay; inhibition, % at 4.4 µM; 290,000 compounds, 1.1% hits; in the data active means inhibition above about 16%, passing the limit was not always enough;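 further: cells stimulated with the agonist NPW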
Target sequence (P48145 whole entry, looked up): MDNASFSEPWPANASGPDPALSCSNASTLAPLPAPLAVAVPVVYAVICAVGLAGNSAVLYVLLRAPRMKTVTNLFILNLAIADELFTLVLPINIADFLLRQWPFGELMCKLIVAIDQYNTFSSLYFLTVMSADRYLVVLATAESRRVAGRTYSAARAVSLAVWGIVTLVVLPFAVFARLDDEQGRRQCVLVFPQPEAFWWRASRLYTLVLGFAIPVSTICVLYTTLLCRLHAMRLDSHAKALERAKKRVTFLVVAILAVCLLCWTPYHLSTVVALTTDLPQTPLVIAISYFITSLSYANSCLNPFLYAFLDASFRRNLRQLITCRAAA
TAAR1 antagonist – human TAAR1 antagonists, primary screen, Fluo-8 calcium fluorescence, CHO RD-HGA16 cells | antagonist | Trace amine-associated receptor 1 (Homo sapiens), Q96RJ0 | 360,000 compounds, 1.5% hits | AID 624466, 2012 | inhibition, % at 3 µM;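 active means inhibition above a per-plate cutoff, the mean inhibition of test compounds on that plate plus 3 SD, cut at about 49% in these data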
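test system = CHO RD-HGA16 cells bearing hTAAR1 | replication = singlicate | controls = DMSO-only wells and EC80 β-PEA-stimulated wells | reagent = EC80 β-phenethylamine stimulus | read-out basis = percent inhibition of PEA-evoked calcium signal, max/basal emission ratio | schedule = seeding 17-24 h prior, 75-min 37 °C, 30-min RT dye loading | signal = kinetic Fluo-8 calcium fluorescence measurement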
CHO parental Ca – ATP-evoked calcium signal inhibitors, parental CHO, primary screen, counter-screen for OX1R antagonist project, cell-based, fluorescence, Fluo-8 calcium dye. 330,000 compounds, 0.63% hits. inhibition, % at 5.6 µM. parental CHO-K1, ATP-induced calcium, Fluo-8 fluorescence. AID 463079, 2010;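 active means inhibition above that plate's mean sample inhibition plus 3 SD, cut at about 26% in these data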
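Test system: untransfected parental CHO cell line. Compound: one dose, 5.6 µM nominal. Detection: intracellular calcium via Fluo-8 no-wash fluorescent dye. Measure: % inhibition. Benchmarks: ATP-challenged DMSO wells low, unchallenged DMSO wells high.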
OX1R antag-2 – OX1R (HCRTR1) antagonists, primary screen, fluorescence, CHO/OX1R cells, Fluo-8 calcium, orexin A | Orexin/Hypocretin receptor type 1 (Homo sapiens), O43613 | Fluo-8 calcium fluorescence | inhibition, % at 5 µM | 330,000 compounds, 0.43% hits | AID 434989, 2010;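 active means inhibition above its plate's threshold, mean inhibition of all tested compounds on the plate plus 3 SD, cut at about 37% in these data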
GPR7 antag cf – GPR7 receptor antagonists, confirmation, cell-based, fluorescence, single concentration | shares compounds with GPR7 antag | GPR7-expressing cells, calcium fluorescence antagonist mode | inhibition, % at 4.4 µM | 2,400 compounds, 52% hits; in the data active means inhibition above about 24%;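 further: stimulated with the GPR7 agonist NPW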
MCHR1 antagonist – MCHR1 antagonists in cells, counter-screen for GPR7 antagonist project, cell-based, fluorescence, human; AID 2148, 2009; MCHR1-expressing cells, fluorescence antagonist assay; 2,400 compounds, 62% hits; shares compounds with GPR7 antag; inhibition, % at 4.4 µM; in the data active means inhibition above about 22%
OX1R Ca confirm – OX1R (HCRTR1) antagonists, confirmation, fluorescence, CHO/OX1R cells, Fluo-8 calcium, orexin A. inhibition, % at 5 µM. shares compounds with OX1R antag-2. 1,100 compounds, 38% hits. orexin A calcium Fluo-8 fluorescence. AID 492963, 2010; in the data active means inhibition above about 29%
CHO Ca counter – ATP-evoked calcium inhibition in parental CHO, counter-screen for OX1R antagonist project, cell-based, fluorescence, CHO-K1, triplicate; AID 492965, 2010; ATP-induced calcium, Fluo-8 fluorescence; inhibition, % at 5.6 µM; 1,100 compounds, 9.3% hits; shares compounds with OX1R antag-2;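 active means inhibition above a per-plate limit, the mean inhibition of that plate's test compounds plus 3 SD, cut at about 25% in these data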
OX1R HTRF confirm – OX1R (HCRTR1) antagonists, confirmation, cell-based, HTRF | AID 492964, 2010 | 1,800 compounds, 49% hits | inhibition, % at 6.6 µM | shares compounds with OX1R antag-1 | OX1R-expressing cells, HTRF antagonist assay; in the data active means inhibition above about 55%;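 further: CHO cells expressing OX1R stimulated with orexin A at about EC80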
CHO-K1 HTRF cnt – signal inhibition in parental CHO-K1 cells, counter-screen for OX1R antagonist project, cell-based, HTRF | shares compounds with OX1R antag-1 | HTRF counterscreen | inhibition, % at 6.6 µM | 1,800 compounds, 48% hits; in the data active means inhibition above about 17%
Of the large screens only hits and unclear results are named; the others gave an inactive call (follow-up assays come after a bar, where shown).

O=C(Nc1ccc(C(=O)NCCCN2CCN(c3ccc(F)cc3)CC2)cc1)C1=CSCCO1	TAAR1 agonist 45, GPR7 antag 36 | GPR7 antag cf 56 | MCHR1 antagonist 74 | OX1R Ca confirm 44 | CHO Ca counter 27
CCN(c1ccccc1)S(=O)(=O)c1cc(C(=O)Nc2ccc(F)c(F)c2)ccc1F	TAAR1 antagonist 56 | OX1R Ca confirm 38 | CHO Ca counter inactive
CS(=O)(=O)N(CC(O)Cn1c2ccccc2c2ccccc21)c1ccccc1 (configuration not stated)	OX1R antag-1 49, GPR7 antag 28 | GPR7 antag cf 35 | MCHR1 antagonist 34 | OX1R Ca confirm 36 | CHO Ca counter inactive | OX1R HTRF confirm inactive | CHO-K1 HTRF cnt inactive
CCN(CC)c1ccc(/C=N\NC(N)=O)cc1	none | OX1R Ca confirm inactive | CHO Ca counter inactive
Cc1ccc(Cl)cc1N1CCN(C(=O)c2ccc3c(c2)CCN3S(C)(=O)=O)CC1	GPR7 antag 29 | GPR7 antag cf 25 | MCHR1 antagonist inactive | OX1R Ca confirm inactive | CHO Ca counter inactive
CN(C)S(=O)(=O)N1CCCC(C(=O)c2ccc(-c3ccccc3)c(F)c2)C1 (configuration not stated)	none | OX1R Ca confirm inactive | CHO Ca counter inactive
CCC[C@@H](CN[C@@H](CNC)C(C)C)NCCCCc1ccccc1	none
CCS(=O)(=O)c1ncc(Cl)c(C(=O)Nc2ccc(C)cc2)n1	GPR7 antag 53 | GPR7 antag cf 52 | MCHR1 antagonist 84 | OX1R Ca confirm 32 | CHO Ca counter inactive
O=C(O)c1ccc(NC2=C(Cl)C(=O)c3ccccc3C2=O)cc1	OX1R antag-1 84, GPR7 antag 50 | GPR7 antag cf inactive | MCHR1 antagonist 35 | OX1R HTRF confirm 70 | CHO-K1 HTRF cnt 34
O=C(Nc1csc([N+](=O)[O-])c1)Nc1ccccc1Cl	GPR7 antag 41 | GPR7 antag cf 51 | MCHR1 antagonist 62 | OX1R Ca confirm inactive | CHO Ca counter 42
COc1ccccc1N(CC(=O)NC1CCCC1)C(=O)c1oc(C(C)(C)C)cc1C	OX1R antag-1 52, GPR7 antag 44, OX1R antag-2 41 | GPR7 antag cf 37 | MCHR1 antagonist 48 | OX1R Ca confirm inactive | CHO Ca counter inactive | OX1R HTRF confirm 64 | CHO-K1 HTRF cnt inactive
CCOC(=O)c1ccc(Nc2ncnc3ccccc23)cc1	none
CC(O)(Cc1cccnc1)c1cccs1 (configuration not stated)	none (no result: OX1R antag-1, GPR7 antag, CHO parental Ca, OX1R antag-2)
Cc1cc(=O)oc2cc(OC(=O)c3ccccc3)ccc12	none (no result: GPR7 antag) | MCHR1 antagonist inactive
O=[N+]([O-])c1cc(-c2csc(NCCc3nc4cc(C(F)(F)F)ccc4n3CCCO)n2)ccc1Cl	none (no result: GPR7 antag)
O=C(Nc1ccccc1)Nc1cccc(C(F)(F)F)c1	GPR7 antag 27 | GPR7 antag cf 41 | MCHR1 antagonist 61 | OX1R Ca confirm inactive | CHO Ca counter inactive
CN(c1ccc(OCC(=O)NCCc2ccccc2)cc1)S(=O)(=O)c1ccc(Cl)cc1	none (no result: GPR7 antag) | OX1R Ca confirm inactive | CHO Ca counter inactive
COc1cccc(NC(=O)Cn2nnc(-c3ccccc3N)n2)c1	none
COc1ccc(C[C@H]2CN3C(=NC[C@H]3Cc3ccccc3)N2CCNC(=O)c2ccc(C)c(Br)c2)cc1	none (no result: TAAR1 agonist, GPR7 antag, TAAR1 antagonist) | OX1R Ca confirm 31.6 | CHO Ca counter inactive
Cc1ccc(C2C3=C(NCCN=C3c3ccccc3)C(=O)N2c2ccccc2)cc1 (configuration not stated)	none (no result: GPR7 antag) | MCHR1 antagonist inactive
CC1CCC(C(C)C)C(OC(=O)C[n+]2cc(-c3ccc(Cl)cc3)n3c2CCC3)C1 (configuration not stated)	OX1R antag-1 102, GPR7 antag 28 | GPR7 antag cf 38 | MCHR1 antagonist 51 | OX1R HTRF confirm inactive | CHO-K1 HTRF cnt inactive
O=C(CN1CCC(c2nc3ccccc3s2)CC1)NCc1cccs1	GPR7 antag 48, OX1R antag-2 52 | GPR7 antag cf 39 | MCHR1 antagonist 57 | OX1R Ca confirm inactive | CHO Ca counter inactive
O=C(c1ccccc1)c1c2c(cc3sc4ccccc4[n+]13)-c1cccc3cccc-2c13	GPR7 antag 21 | GPR7 antag cf inactive | MCHR1 antagonist 32 | OX1R Ca confirm 36 | CHO Ca counter 37
CCOC(=O)C1CCN(C(=O)CSCc2nc(-c3ccc(OCC)cc3)oc2C)CC1	none | OX1R Ca confirm inactive | CHO Ca counter inactive
S=C1NCCN1c1ccc(Cl)cc1	none (no result: OX1R antag-1, GPR7 antag, CHO parental Ca, OX1R antag-2)
CCOC(=O)c1nn(-c2ccccc2C)c(=O)c(C#N)c1C	OX1R antag-1 127, GPR7 antag 29 | GPR7 antag cf inactive | MCHR1 antagonist inactive | OX1R HTRF confirm 65 | CHO-K1 HTRF cnt 43
O=C(CNS(=O)(=O)c1ccc(Br)s1)NCCc1ccc(Cl)cc1	GPR7 antag 25 | GPR7 antag cf inactive | MCHR1 antagonist 34 | OX1R Ca confirm inactive | CHO Ca counter inactive
CN(C(=O)COC(=O)c1ccccc1OCc1ccc(Cl)cc1)c1c(N)n(Cc2ccccc2)c(=O)[nH]c1=O	none (no result: GPR7 antag)
CCSc1n[nH]c(=O)n1C	none (no result: OX1R antag-1, GPR7 antag, CHO parental Ca, OX1R antag-2)

Screening data: PubChem, The Scripps Research Institute Molecular Screening Center
